In the library only some 4.9% were active in any assay of this set; here they are far more common.
Lipid droplet: modulators of hepatic lipid droplet formation | AML12 mouse hepatocytes, oleate lipid droplets, BODIPY imaging | inhibition, % at 6.5 µM | 0.4% of 240,000 active | AID 1656;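 active = lipid droplet intensity inhibited by at least 50%, with more than 500 cells counted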
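Assay system: AML12 mouse liver cells | Compound dosing: One dose, 6.5 µM compound | Read-out basis: Droplet intensity reduction, % inhibition | Measured by: Fluorescence imaging, 20x objective, two fields per well | Schedule: Overnight treatment with compound plus oleate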
CHT allo act: allosteric activators of human choline transporter CHT. Q9GZV3. CHT-expressing cells, membrane potential dye, choline EC20; active compounds read high; LV-AA mutant CHT in HEK293 cells. B-score at 10 µM. 0.49% of 310,000 active. AID 488977;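 active = initial fluorescence not abnormally high and integrated response B-score, plate-corrected, over 3 SD above library mean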
CHT inh: human CHT choline transport inhibition; CHT-expressing cells, membrane potential dye, choline response; active compounds read low; B-score at 10 µM; 0.86% of 310,000 active;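 active = B-score over 3 SD under the library average, and starting fluorescence ratio not unusually high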;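 note: choline stimulus applied at its EC90 after an EC20 pre-addition; B-score computed on integrated fluorescence ratio after choline addition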
PHOSPHO1 block: blocks human PHOSPHO1 phosphatase activity; Q8TCT1; recombinant PHOSPHO1, absorbance phosphatase assay; inhibition, % at 13.3 µM; 1.1% of 290,000 active; AID 1565; in the data active = inhibition above about 60%
Target sequence (Q8TCT1 whole entry, looked up): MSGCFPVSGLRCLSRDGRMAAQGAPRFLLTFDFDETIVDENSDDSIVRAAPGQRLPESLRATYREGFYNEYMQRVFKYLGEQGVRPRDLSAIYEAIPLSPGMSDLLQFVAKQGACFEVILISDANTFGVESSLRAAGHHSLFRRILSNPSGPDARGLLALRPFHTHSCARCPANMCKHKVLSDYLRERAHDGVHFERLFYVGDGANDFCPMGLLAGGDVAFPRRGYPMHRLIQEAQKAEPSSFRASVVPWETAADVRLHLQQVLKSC
HSF1 inhib: HSF1 inhibition. AID 2098. NIH3T3-HGL HSE-luciferase, MG132-induced, luminescence 8 h; active compounds read low. 0.77% of 300,000 active. activity change, negative = inhibition, % at 7.5 µM (by protocol);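 active = more than half of replicate wells show activity change below -50%, luminescence cut by over half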;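 note: luciferase reports HSF-1 transcriptional activity via heat shock element; 0% = median of DMSO wells and -100% = zero luminescence signal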
HSF-1 act: increases HSF-1 driven luciferase reporter signal; 1.7% of 300,000 active; AID 504408; NIH3T3-HGL HSF-1 luciferase reporter, MG132, 8 h; 100% = twice DMSO control signal; activation, % at 9 µM;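 active = mean replicate activation of at least 50% with a set share of replicates each reaching 50%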;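 note: 0% = median of the neutral control wells and 100% = twice that signal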
* = called active by the depositor; i = inactive; x = no result given.

SMILES | Lipid droplet | CHT allo act | CHT inh | PHOSPHO1 block | HSF1 inhib | HSF-1 act
Cc1cccc(NC(=O)Nc2cc(C)cc(C)n2)c1 | 7 | i | i | -7 | 19 | 53*
CCCCCc1ccc(-c2ccc(=O)[nH]n2)cc1 | x | i | i | 8 | 10 | 3
O=C(CSc1ncc(-c2ccccc2)[nH]1)Nc1cccc(O)c1 | -13 | i | i | 94* | -1 | 21
COc1ccc(-n2nnc3c(=O)n(C/C=C/c4ccccc4)cnc32)cc1 | -1 | i | i | 44 | -1 | 19
ClC(Cl)c1nnc(-c2ccccc2)c(-c2c[nH]c3ccccc23)n1 | -23 | i | i | -2 | 20 | 57*
Cc1cccc(N2CCN(C(=O)C3CCN(c4ncnc5c4nc4n5CCCCC4)CC3)CC2)c1C | -16 | i | i | 32 | 0 | 4
Nc1nc(N2CCCCC2)nc2ccccc12 | x | i | i | 20 | 5 | 30
O=[N+]([O-])c1cccc(S(=O)(=O)N2CCC(c3nc(-c4ccncc4)no3)CC2)c1 | 3 | i | i | 19 | -1 | -6
COc1ccccc1C(=O)Nc1ccc(N2CCN(S(C)(=O)=O)CC2)cc1 | -9 | i | i | 7 | 43 | 78*
O=C(O)CCCN1C(=O)/C(=C\c2ccc(-c3nc4ccccc4s3)o2)SC1=S | -14 | i | i | 93* | 6 | 22
COc1ccc2c(C)cc(SCC(=O)Nc3ncc(Cl)cc3Cl)nc2c1 | -3 | i | i | -24 | -11 | -27
COc1ccc(-c2csc(NC(=O)c3ccccc3Br)c2C(=O)O)cc1 | -1 | i | -6.2* | 38 | 2 | -1
COc1ccc(OCCN2C(=O)c3cccc(N)c3C2=O)cc1 | -4 | i | i | 6 | 39 | 59*
CCCCSc1nnc(-c2ccc(OC)cc2)n1C | 5 | i | i | -1 | 4 | 19
COc1ccc(C(=O)N2CCCC(Nc3ccc(F)cc3)C2)cc1F (configuration not stated) | 17 | i | i | 1 | 1 | 4
COc1cccc(-c2nc(CS(=O)(=O)CC(=O)NCCc3cc(OC)ccc3OC)c(C)o2)c1 | -14 | i | i | 22 | 3 | 3
C/C(N)=C(/C#N)C(=O)COC(=O)c1cc(C)n(-c2ccc(F)cc2)c1C | -7 | i | i | 0 | 52 | 84*
O=c1[nH]c2ccccc2c2oc(CCl)nc12 | -2 | i | i | 10 | -7 | 2
COc1cccc(CNc2ccc(Br)cn2)c1O | x | i | i | 59 | 181 | 272*
N#Cc1c(SCc2cccc(Cl)c2)sc(C(=O)c2ccccc2)c1N | 17 | i | i | 62* | 1 | -16
CCN(CC)S(=O)(=O)c1cccc(-c2n[nH]c(=S)n2/N=C/c2ccc(Br)cc2)c1 | 4 | i | i | 70* | -3 | -3
CC/C(=N\NC(=O)COc1ccc(Br)cc1)c1ccc(OC)c(OC)c1 | -10 | i | i | 24 | -8 | -9
Cc1cccc2sc(NNC(=O)C3COc4ccccc4O3)nc12 (configuration not stated) | 0 | i | i | -9 | -87* | -90
CCN(CC)S(=O)(=O)c1cc(NC(=O)Cn2ncc(Cl)c(Cl)c2=O)ccc1C | 0 | i | i | 12 | 81 | 120*
O=C(Nc1ccncc1)c1cccc(S(=O)(=O)N2CCCC2)c1 | 10 | i | i | 53 | 0 | 12
SMILES | Lipid droplet | CHT allo act | CHT inh | PHOSPHO1 block | HSF1 inhib | HSF-1 act
CC(=O)N1CCN(S(=O)(=O)c2cccc(C(=O)NCCC3=CCCCC3)c2)CC1 | x | i | i | x | 6 | 6
O=C(Nc1ccc2c(c1)OCCO2)C1CC1c1ccccc1 (configuration not stated) | 1 | i | i | -7 | -8 | -19
CCOC(=O)N1CCN(Cc2nc(-c3cccc(Cl)c3)no2)CC1 | -1 | i | i | 22 | -1 | 11
COc1ccc(-c2cc(C(F)(F)F)nc(S(=O)(=O)CCCC(=O)Nc3cc(C)on3)n2)cc1OC | -11 | x | x | 32 | 226 | 223*
C[C@@H](C(=O)OCC(=O)NCCc1ccc(S(N)(=O)=O)cc1)N1C(=O)C2CCCCC2C1=O (some centres not stated) | 2 | i | i | 1 | -4 | 9
Cc1ccc(S(=O)(=O)NNC(=O)c2cnn(-c3ccc(Cl)cc3)c2C(F)(F)F)cc1 | -4 | i | i | 12 | 32 | 61*
C(=N\Nc1nc2ccccc2[nH]1)/c1ccncc1 | -4 | i | i | -10 | -13 | -4
O=C(NCc1ccccc1)c1ccc2c(c1)OCCO2 | x | i | i | -3 | 14 | 16
CCCC1CCc2c(sc(NC(=O)c3cccs3)c2C(N)=O)C1 (configuration not stated) | x | i | i | 8 | 31 | 61*
CCOC(=O)c1sc2cc([N+](=O)[O-])cc(SCC(C)C)c2c1N | 49 | i | i | 64* | 0 | 3
COc1ccc(C(=O)CSc2nnc(-c3cccnc3)n2Cc2ccco2)cc1 | x | i | i | 92* | -7 | 8
CC(Oc1cccc(Cl)c1)C(=O)Nc1cc(Cl)ccc1N1CCOCC1 (configuration not stated) | x | i | i | x | 14 | 11
CCc1ccc(NC(=O)CN(c2ccccc2)S(=O)(=O)N(C)C)cc1 | -5 | i | i | 35 | 13 | 60*
CCCCN(C(=O)COC(=O)COc1c(C)cc(C)cc1C)c1c(N)n(CCC)c(=O)[nH]c1=O | x | i | i | x | -69* | -75
NNC(=O)CNC(=O)CNS(=O)(=O)c1ccccc1 | 3 | i | i | 46 | -78* | -83
NNC(=O)C1CC1c1ccc(Cl)cc1 (configuration not stated) | 0 | i | i | 16 | 5 | 6
COc1ccc(NC(=O)c2cc(C)n(Cc3cccs3)c2C)cc1 | -5 | i | i | -6 | 40 | 68*
Cc1cc([N+](=O)[O-])ccc1NC(=O)c1cccc(NC(=O)C(C)C)c1 | -11 | i | i | 43 | 21 | 58*
COc1ccc(OCc2cc(C(=O)N(C)Cc3cc(C)no3)no2)c(Cl)c1 | 6 | i | i | 38 | 37 | 30
O=C(c1ccccc1)c1cccc(NC(=O)c2ccc(Br)o2)c1 | -3 | i | i | 10 | 10 | 13
Cc1cnc(NC(=O)CSc2ncc(-c3ccccc3)n2Cc2ccco2)s1 | -24 | i | i | -38 | 9 | 35
Cc1ccc(/C=C/C(=O)Nc2nccs2)o1 | 6 | i | i | 2 | 33 | 62*
NS(=O)(=O)c1ccc(N/N=C/c2ccc(C(=O)O)cc2)c([N+](=O)[O-])c1 | 24 | i | i | 29 | -3 | 15
Cc1cc(Br)c2[nH]cc(CCNC(=O)c3ccco3)c2c1 | -9 | i | i | 10 | -69* | -77
O=c1c2c3n(c(=S)nc2[nH]n1-c1ccccc1)CCCCC3 | 3 | i | i | 82* | -3 | 10
CC(=O)Nc1ccc(C(=S)NCc2ccco2)cc1 | -5 | i | i | 94* | 0 | -3
Clc1cccc(COn2c(-c3ccc(Cl)cc3Cl)nc3ncccc32)c1 | 1 | i | i | 16 | -4 | 17
CCCc1nnc2n1N=C(c1ccc(OC)c(OC)c1)CS2 | 13 | i | -5* | -11 | -1 | 7
COc1ccc(S(=O)(=O)N2CCc3cc(OC)c(OC)cc3C2)cc1 | -22 | i | i | -6 | -2 | -18

Bioassay records: PubChem, several laboratories
